Reference: ChEMBL document CHEMBL1136225, “Selective 3-amino-2-pyridinone acetamide thrombin inhibitors incorporating weakly basic partially saturated heterobicyclic P1-arginine mimetics” (Bioorg Med Chem Lett, 2003)

What was measured:
[1] = pKa value was determined; format: physicochemical
[2] = target: Coagulation factor X (Homo sapiens, UniProt P00742); assay: Inhibitory activity against coagulation factor X
Summary of the method: (§1)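 Amidolytic enzyme assays with chromogenic substrates for thrombin, trypsin and factor Xa; Ki derived from IC50 by Cheng–Prusoff, or from reaction velocity equations with and without inhibitor using the relevant Km.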

[3] = organism: Homo sapiens; assay: Concentration required to double the activated partial thromboplastin time in human plasma; format: functional
Summary of the method: (§2)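 Standard clotting assays (APTT, PT and TT) run in human plasma; value is the inhibitor concentration required to double each clotting time.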

[4] = organism: Homo sapiens; assay: Concentration required to double the prothrombin time in human plasma; format: functional; summary of the method: as §2
[5] = organism: Homo sapiens; assay: Concentration required to double the thrombin time in human plasma; format: functional; summary of the method: as §2
[6] = target: Prothrombin (Homo sapiens, UniProt P00734); assay: Inhibitory activity against thrombin; summary of the method: as §1
[7] = target: T1, Serine protease 1 (Bos taurus, UniProt P00760); assay: Inhibitory activity was evaluated against Trypsin; Inactive; summary of the method: as §1
T1 sequence (P00760 whole entry): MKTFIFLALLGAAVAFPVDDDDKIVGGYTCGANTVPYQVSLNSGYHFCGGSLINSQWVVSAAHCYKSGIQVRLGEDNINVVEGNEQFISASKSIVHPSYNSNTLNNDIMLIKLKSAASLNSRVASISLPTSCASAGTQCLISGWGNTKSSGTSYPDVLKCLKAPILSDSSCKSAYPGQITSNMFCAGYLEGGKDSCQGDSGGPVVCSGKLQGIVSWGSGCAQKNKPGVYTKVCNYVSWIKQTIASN

[8] = target: T2, Serine protease 1 (Bos taurus) (UniProt P00760); assay: Selectivity for inhibition of thrombin to that of trypsin
T2 sequence (whole entry): T1 sequence (P00760 whole entry)
Summary of the method: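 Selectivity expressed as Ki(trypsin)/Ki(thrombin), with both Ki values from chromogenic-substrate amidolytic assays.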

[9] = target: T1, Serine protease 1; assay: Inhibitory activity against Trypsin; Inactive; summary of the method: as §1
[10] = target: T1, Serine protease 1; assay: Inhibitory activity against Trypsin; summary of the method: as §1

Coagulation factor X, sequence (P00742 41-179 limits assumed): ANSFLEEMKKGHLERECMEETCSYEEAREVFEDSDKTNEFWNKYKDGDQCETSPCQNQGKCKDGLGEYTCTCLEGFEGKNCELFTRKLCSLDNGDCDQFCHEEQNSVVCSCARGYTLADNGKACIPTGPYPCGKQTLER
Coagulation factor X, sequence (P00742 235-488 limits assumed): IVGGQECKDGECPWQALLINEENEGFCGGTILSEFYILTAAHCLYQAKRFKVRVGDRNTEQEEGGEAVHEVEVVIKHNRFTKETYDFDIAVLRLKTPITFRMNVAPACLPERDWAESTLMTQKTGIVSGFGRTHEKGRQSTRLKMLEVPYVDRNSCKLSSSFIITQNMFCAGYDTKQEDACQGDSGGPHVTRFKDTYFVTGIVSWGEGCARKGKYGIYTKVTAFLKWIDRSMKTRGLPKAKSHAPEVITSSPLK

Row | Structure (SMILES) | pKa [1] | Ki [2] | Concentration [3] | Concentration [4] | Concentration [5] | Ki [6] | Ki [7] | Selectivity [8] | Ki [9] | Ki [10]
1 | Cc1ccc(NS(=O)(=O)Cc2ccccc2)c(=O)n1CC(=O)NCC1CCc2n[nH]cc2C1 (stereo unspecified) | 4 | 103 µM | 20.5 µM | 30.6 µM | 5.2 µM | 0.17 µM | Not Active | – | – | –
2 | Cc1ccc(NS(=O)(=O)Cc2ccccc2)c(=O)n1CC(=O)NC1CCc2n[nH]cc2C1 (stereo unspecified) | 3.7 | 99 µM | 272 µM | > 400 µM | 105 µM | – | – | 93 | – | –
3 | Cc1ccc(NS(=O)(=O)Cc2ccccc2)c(=O)n1CC(=O)NCC1CCc2nc(N)ncc2C1 (stereo unspecified) | – | 87.3 µM | 219 µM | > 400 µM | 84 µM | 6.9 µM | – | – | 640 µM | –
4 | Cc1ccc(NS(=O)(=O)Cc2ccccc2)c(=O)n1CC(=O)NCc1ccc2[nH]ncc2c1 | – | – | – | – | – | 0.0087 µM | – | – | – | –
5 | Cc1ccc(NS(=O)(=O)Cc2ccccc2)c(=O)n1CC(=O)NC1CCc2nc(N)sc2C1 (stereo unspecified) | 6.1 | – | – | – | – | – | – | – | – | –
6 | Cc1ccc(NS(=O)(=O)Cc2ccccc2)c(=O)n1CC(=O)NCC1CCc2nn(C)cc2C1 (stereo unspecified) | 3.6 | 95 µM | 318 µM | > 400 µM | 105 µM | 11.8 µM | – | 47 | – | 557 µM
7 | Cc1ccc(NS(=O)(=O)Cc2ccccc2)c(=O)n1CC(=O)NCC1CCc2nc(N)sc2C1 (stereo unspecified) | – | 106 µM | 121 µM | 334 µM | 44 µM | 2.5 µM | – | – | – | –
8 | Cc1ccc(NS(=O)(=O)Cc2ccccc2)c(=O)n1CC(=O)NC1CCc2nn(C)cc2C1 (stereo unspecified) | 3.2 | 90.2 µM | > 200 µM | > 400 µM | 375 µM | – | – | 32 | – | 807 µM
